# Data as given in ChEMBL document CHEMBL1165950, “Design and synthesis of new potent anticancer pyrazoles with high FLT3 kinase inhibitory selectivity” (Bioorg Med Chem, 2010).
# Columns and labels:
# Type in all cases: functional
# HT-29 [1] = assay: Cytotoxicity against human HT-29 cells assessed as cell growth at 0.001 uM after 48 hrs by sulforhodamine B assay; details: HT-29, 48 h, read-out: Activity
# U-251 = assay: Cytotoxicity against human U251 cells assessed as cell growth at 10 uM; details: read-out: Activity
# In short: (§1)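 NCI-60 screen: cells grown in RPMI 1640 with 5% FBS and 2 mM L-glutamine, plated at 5000–40,000 cells/well according to doubling time, and preincubated 24 h at 37 °C, 5% CO2. The single 10 µM dose (DMSO stock) was added, then incubated 48 h. Cells were TCA-fixed and stained with 0.4% SRB, read at 515 nm, and growth % calculated against time-zero and control plates.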
# KM12 [2] = assay: Cytotoxicity against human KM12 cells assessed as cell growth at 10 uM after 48 hrs by sulforhodamine B assay; details: KM12, 48 h, read-out: Activity
# SK-MEL-5 = assay: Growth inhibition of human SK-MEL-5 cells after 48 hrs by sulforhodamine B assay; details: SK-MEL-5, 48 h; for CC50: read-out: LC50 (the source's name)
# In short: (§2)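 NCI 60-cell screen, five-dose mode. Cells grown in RPMI 1640 with 5% FBS and 2 mM L-glutamine and plated at 5000-40,000 cells/well according to doubling time. After 24 h preincubation, a Tz plate was TCA-fixed. Five concentrations (10-fold or 1/2 log dilutions) were applied for 48 h at 37 °C. SRB staining read at 515 nm. IC50 taken from [(Ti-Tz)/(C-Tz)]×100 = 50.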
# NCI-H522 = assay: Cytotoxicity against human NCI-H522 cells assessed as cell growth at 10 uM after 48 hrs by sulforhodamine B assay; details: NCI-H522, 48 h, read-out: Activity
# COLO 205 = assay: Cytotoxicity against human COLO205 cells assessed as cell growth at 10 uM after 48 hrs by sulforhodamine B assay; details: COLO 205, 48 h, read-out: Activity
# MDA-MB-231 = assay: Growth inhibition of human MDA-MB-231 cells after 48 hrs by sulforhodamine B assay; details: MDA-MB-231, 48 h; in short: as §2
# MDA-MB-468 = assay: Cytotoxicity against human MDA-MB-468 cells assessed as cell growth at 0.01 uM after 48 hrs by sulforhodamine B assay; details: MDA-MB-468, 48 h, read-out: Activity
# ACHN = assay: Cytotoxicity against human ACHN cells assessed as cell growth at 100 nM after 48 hrs by sulforhodamine B assay; details: read-out: Activity
# In short: (§3)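 NCI-60 five-dose screen. Cells were grown in RPMI 1640 with 5% FBS and 2 mM L-glutamine, plated at 5000–40,000 cells/well and preincubated for 24 h. Time-zero plates were TCA-fixed. DMSO-solubilized drug was added at five concentrations (10-fold or ½-log serial dilutions) for 48 h at 37 °C, 5% CO2. Cells were TCA-fixed, stained with 0.4% SRB and read at 515 nm. Percent growth used time-zero, control and test absorbances.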
# HT-29 [3] = assay: Cytotoxicity against human HT-29 cells assessed as cell growth at 10 uM; details: read-out: Activity
# In short: (§4)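 Single-dose NCI-60 screen at 10 µM. Cells were grown in RPMI 1640 with 5% FBS and 2 mM L-glutamine, then treated for 48 h at 37 °C. Protein was measured by SRB staining with absorbance at 515 nm. Percentage growth was recorded, and inhibition percentage was calculated as 100 minus growth percentage.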
# NCI-H23 [4] = assay: Growth inhibition of human NCI-H23 cells after 48 hrs by sulforhodamine B assay; details: NCI-H23, 48 h; for CC50: read-out: LC50 (the source's name); in short: as §2
# A498 = assay: Cytotoxicity against human A498 cells assessed as cell growth at 10 uM; details: read-out: Activity; in short: as §4
# UACC-257 = assay: Growth inhibition of human UACC257 cells after 48 hrs by sulforhodamine B assay; details: UACC-257, 48 h; for CC50: read-out: LC50 (the source's name); in short: as §2
# KM12 [5] = assay: Cytotoxicity against human KM12 cells assessed as cell growth at 100 nM after 48 hrs by sulforhodamine B assay; details: KM12, 48 h, read-out: Activity
# LOX IMVI [6] = assay: Cytotoxicity against human LOXIMVI cells assessed as cell growth at 0.01 uM after 48 hrs by sulforhodamine B assay; details: read-out: Activity
# OVCAR-4 = assay: Cytotoxicity against human OVCAR4 cells assessed as cell growth at 10 uM; details: read-out: Activity; in short: as §1
# UACC-62 [7] = assay: Cytotoxicity against human UACC62 cells assessed as cell growth at 1 uM after 48 hrs by sulforhodamine B assay; details: UACC-62, 48 h, read-out: Activity
# HOP-62 = assay: Cytotoxicity against human HOP62 cells assessed as cell growth at 1 uM after 48 hrs by sulforhodamine B assay; details: HOP-62, 48 h, read-out: Activity
# UO-31 = assay: Cytotoxicity against human UO31 cells assessed as cell growth at 1 uM after 48 hrs by sulforhodamine B assay; details: UO-31, 48 h, read-out: Activity
# OVCAR-5 = assay: Cytotoxicity against human OVCAR5 cells assessed as cell growth at 1 uM after 48 hrs by sulforhodamine B assay; details: OVCAR-5, 48 h, read-out: Activity
# HOP-92 = assay: Cytotoxicity against human HOP92 cells assessed as cell growth at 0.01 uM after 48 hrs by sulforhodamine B assay; details: HOP-92, 48 h, read-out: Activity
# CCRF-CEM = assay: Cytotoxicity against human CCRF-CEM cells assessed as cell growth at 0.01 uM after 48 hrs by sulforhodamine B assay; details: read-out: Activity; in short: as §3
# MOLT-4 = assay: Cytotoxicity against human MOLT4 cells assessed as cell growth at 10 uM after 48 hrs by sulforhodamine B assay; details: MOLT-4, 48 h, read-out: Activity
# SW-620 = assay: Cytotoxicity against human SW620 cells assessed as cell growth at 0.001 uM after 48 hrs by sulforhodamine B assay; details: SW-620, 48 h, read-out: Activity
# K562 = assay: Cytotoxicity against human K562 cells assessed as cell growth at 0.01 uM after 48 hrs by sulforhodamine B assay; details: K562, 48 h, read-out: Activity
# [8] = Cytotoxicity against human RPMI8266 cells assessed as cell growth at 0.01 uM after 48 hrs by sulforhodamine B assay; details: read-out: Activity
# LOX IMVI [9] = assay: Cytotoxicity against human LOXIMVI cells assessed as cell growth at 10 uM; details: read-out: Activity; in short: as §1
# NCI-H23 [10] = assay: Cytotoxicity against human NCI-H23 cells assessed as cell growth at 0.01 uM after 48 hrs by sulforhodamine B assay; details: NCI-H23, 48 h, read-out: Activity
# UACC-62 [11] = assay: Growth inhibition of human UACC62 cells after 48 hrs by sulforhodamine B assay; details: UACC-62, 48 h; for CC50: read-out: LC50 (the source's name); in short: as §2
# T47D = assay: Cytotoxicity against human T47D cells assessed as cell growth at 10 uM after 48 hrs by sulforhodamine B assay; details: read-out: Activity
# A549 = assay: Cytotoxicity against human A549 cells assessed as cell growth at 100 nM after 48 hrs by sulforhodamine B assay; details: A549, 48 h, read-out: Activity; in short: as §3
smiles,measurement,setting,value
Cc1cc(O)cc(-c2nn(CC#N)cc2-c2ccnc(-c3ccc(Oc4ccccc4)cc3)c2)c1,growth at 0.001 µM,HT-29 [1],95%
same,growth at 10 µM,U-251,47.5%
same,growth at 10 µM,KM12 [2],-100%
same,GI50,SK-MEL-5,2930 nM
same,TGI,SK-MEL-5,9.9 µM
same,CC50,SK-MEL-5,31.5 µM
same,growth at 10 µM,NCI-H522,-93%
same,growth at 10 µM,COLO 205,-96%
same,GI50,MDA-MB-231,2280 nM
same,LC50,MDA-MB-231,57.7 µM
same,TGI,MDA-MB-231,7.33 µM
same,growth at 0.01 µM,MDA-MB-468,85%
same,growth at 0.1 µM,ACHN,95%
same,growth at 10 µM,HT-29 [3],0.27%
same,GI50,NCI-H23 [4],1940 nM
same,TGI,NCI-H23 [4],3.97 µM
same,CC50,NCI-H23 [4],8.13 µM
same,growth at 10 µM,A498,93.9%
same,GI50,UACC-257,2380 nM
same,TGI,UACC-257,8.38 µM
same,CC50,UACC-257,31.7 µM
same,growth at 0.1 µM,KM12 [5],85%
same,growth at 0.01 µM,LOX IMVI [6],101%
same,growth at 10 µM,OVCAR-4,49.8%
same,growth at 1 µM,UACC-62 [7],33%
same,growth at 1 µM,HOP-62,60%
same,growth at 1 µM,UO-31,19%
same,growth at 1 µM,OVCAR-5,35%
same,growth at 0.01 µM,HOP-92,59%
same,growth at 0.01 µM,CCRF-CEM,93%
same,growth at 10 µM,MOLT-4,-21%
same,growth at 0.001 µM,SW-620,93%
same,growth at 0.01 µM,K562,44%
same,growth at 0.01 µM,[8],100%
same,growth at 10 µM,LOX IMVI [9],16.6%
same,growth at 0.01 µM,NCI-H23 [10],93%
same,GI50,UACC-62 [11],4.67 µM
same,TGI,UACC-62 [11],18.1 µM
same,CC50,UACC-62 [11],44.4 µM
same,growth at 10 µM,T47D,-67%
same,growth at 0.1 µM,A549,87%
COc1cc(C)cc(-c2nn(CC#N)cc2-c2ccc(-c3cccc(C(C)=O)c3)nc2)c1,growth at 0.001 µM,HT-29 [1],95%
same,growth at 10 µM,U-251,11.8%
same,growth at 10 µM,KM12 [2],-25%
same,GI50,SK-MEL-5,1540 nM
same,TGI,SK-MEL-5,6.79 µM
same,CC50,SK-MEL-5,39.8 µM
same,growth at 10 µM,NCI-H522,-40%
same,growth at 10 µM,COLO 205,-62%
same,GI50,MDA-MB-231,3040 nM
same,LC50,MDA-MB-231,> 100 µM
same,TGI,MDA-MB-231,> 100 µM
same,growth at 0.01 µM,MDA-MB-468,82%
same,growth at 0.1 µM,ACHN,93%
same,growth at 10 µM,HT-29 [3],3.66%
same,GI50,NCI-H23 [4],3450 nM
same,TGI,NCI-H23 [4],84 µM
same,CC50,NCI-H23 [4],> 100 µM
same,growth at 10 µM,A498,19.7%
same,GI50,UACC-257,3610 nM
same,TGI,UACC-257,> 100 µM
same,CC50,UACC-257,> 100 µM
same,growth at 0.1 µM,KM12 [5],75%
same,growth at 0.01 µM,LOX IMVI [6],96%
same,growth at 10 µM,OVCAR-4,31.7%
same,growth at 1 µM,UACC-62 [7],38%
same,growth at 1 µM,HOP-62,16%
same,growth at 1 µM,UO-31,21%
same,growth at 1 µM,OVCAR-5,21%
same,growth at 0.01 µM,HOP-92,80%
same,growth at 0.01 µM,CCRF-CEM,94%
same,growth at 10 µM,MOLT-4,14%
same,growth at 0.001 µM,SW-620,96%
same,growth at 0.01 µM,K562,80%
same,growth at 0.01 µM,[8],93%
same,growth at 10 µM,LOX IMVI [9],25.4%
same,growth at 0.01 µM,NCI-H23 [10],91%
same,GI50,UACC-62 [11],4.36 µM
same,TGI,UACC-62 [11],> 100 µM
same,CC50,UACC-62 [11],> 100 µM
same,growth at 10 µM,T47D,-29%
same,growth at 0.1 µM,A549,91%
